# Laboratory results from ChEMBL document CHEMBL3352233, “N-[6-(4-butanoyl-5-methyl-1H-pyrazol-1-yl)pyridazin-3-yl]-5-chloro-1-[2-(4-methylpiperazin-1-yl)-2-oxoethyl]-1H-indole-3-carboxamide (SAR216471), a novel intravenous and oral, reversible, and directly acting P2Y12 antagonist” (J Med Chem, 2014).
# Active and inactive are the calls of the source. No cut-off for these calls is given here.
# Test system: Liver microsome
# Test: (§1) Metabolic stability in rat liver microsomes assessed as compound metabolism after 20 mins incubation in presence of 1 mM NADPH
# Format: ADME
# Settings: microsomes, 20 min
# In short: (§2)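 Hepatic microsomal fractions are incubated with compound for 20 min with 1 mM NADPH. Result is reported as % metabolized, i.e. 100 minus % unchanged compound.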
row,SMILES,Drug metabolism
1,"CCCC(=O)c1cnn(-c2ccc(NC(=O)c3cn(CC(=O)N4CCN5CCN(C)C(=O)C5C4)c4ccc(Cl)cc34)cc2)c1C (single isomer, unassigned; 104)",7%
2,"CCCC(=O)c1cnn(-c2ccc(NC(=O)c3cn(CC(=O)N4CCN5CCN(C)C(=O)C5C4)c4ccc(Cl)cc34)cc2)c1C (single isomer, unassigned; 103)",23%
3,CCCC(=O)c1cnn(-c2ccc(NC(=O)c3cn(CC(=O)N4CCN5CCN(C)C(=O)C5C4)c4ccc(Cl)cc34)cc2)c1C (racemic),40%

# Test system: not listed separately
# Test: as §1
# Format: ADME
# Settings: liver microsomes, read-out: Drug metabolism
# In short: as §2
row,metabolised at 20 min,SMILES
1,18%,CCCC(=O)c1cnn(-c2ccc(NC(=O)c3cn(CC(=O)N4CCN(C)CC4)c4ccc(Cl)cc34)c(C#N)c2)c1C
2,20%,CCCC(=O)c1cnn(-c2ccc(NC(=O)c3cn(CC(=O)N4CCN(C)CC4)c4cc(C)c(Br)cc34)cc2)c1C
3,21%,CCCC(=O)c1cnn(-c2ccc(NC(=O)c3cn(CC(=O)N4CCN(C)CC4)c4cc(F)c(Cl)cc34)cc2)c1C
4,23%,CCCC(=O)c1cnn(-c2ccc(NC(=O)c3cn(CC(=O)N4CCN(C)CC4)c4cc(C)c(Cl)cc34)cc2)c1C

# The remaining lines, values behind:
row,SMILES,metabolised at 20 min
1,CCCC(=O)c1cnn(-c2ccc(NC(=O)c3cn(CC(=O)N4CCN(CCO)CC4)c4ccc(Cl)cc34)cc2)c1C,6%
2,CCCC(=O)c1cnn(C2CCN(NC(=O)c3cn(CC(=O)N4CCN(C)CC4)c4ccc(Cl)cc34)CC2)c1C,13%

# Test system: Liver microsome
# Test: (§3) Metabolic stability in human liver microsomes assessed as compound metabolism after 20 mins incubation in presence of 1 mM NADPH
# Format: ADME
# Settings: microsomes, 20 min
# In short: as §2
row,SMILES,Drug metabolism
1,"CCCC(=O)c1cnn(-c2ccc(NC(=O)c3cn(CC(=O)N4CCN5CCN(C)C(=O)C5C4)c4ccc(Cl)cc34)cc2)c1C (single isomer, unassigned; 104)",47%
2,"CCCC(=O)c1cnn(-c2ccc(NC(=O)c3cn(CC(=O)N4CCN5CCN(C)C(=O)C5C4)c4ccc(Cl)cc34)cc2)c1C (single isomer, unassigned; 103)",52%

# Test system: not listed separately
# Test: as §3
# Format: ADME
# Settings: liver microsomes, read-out: Drug metabolism
# In short: as §2
row,metabolised at 20 min,SMILES
1,61%,CCCC(=O)c1cnn(-c2ccc(NC(=O)c3cn(CC(=O)N4CCN(C)CC4)c4ccc(Cl)cc34)c(C#N)c2)c1C
2,34%,CCCC(=O)c1cnn(-c2ccc(NC(=O)c3cn(CC(=O)N4CCN(C)CC4)c4cc(C)c(Br)cc34)cc2)c1C
3,31%,CCCC(=O)c1cnn(-c2ccc(NC(=O)c3cn(CC(=O)N4CCN(C)CC4)c4cc(F)c(Cl)cc34)cc2)c1C
4,36%,CCCC(=O)c1cnn(-c2ccc(NC(=O)c3cn(CC(=O)N4CCN(C)CC4)c4cc(C)c(Cl)cc34)cc2)c1C

# More lines, now with the values behind:
row,SMILES,metabolised at 20 min
1,CCCC(=O)c1cnn(-c2ccc(NC(=O)c3cn(CC(=O)N4CCN(CCO)CC4)c4ccc(Cl)cc34)cc2)c1C,14%
2,CCCC(=O)c1cnn(C2CCN(NC(=O)c3cn(CC(=O)N4CCN(C)CC4)c4ccc(Cl)cc34)CC2)c1C,59%
3,CCCC(=O)c1cnn(-c2ccc(NC(=O)c3cn(CC(=O)N4CCN5CCN(C)C(=O)C5C4)c4ccc(Cl)cc34)cc2)c1C (racemic),50%

# Test system: not listed separately
# Test: Permeability across human Caco2 cells
# Format: ADME, cell-based
# Settings: Caco-2
# In short: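 Permeation is measured across a Caco2 cell monolayer and reported in 10⁻⁷ cm·s⁻¹.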
row,SMILES,permeability
1,"CCCC(=O)c1cnn(-c2ccc(NC(=O)c3cn(CC(=O)N4CCN5CCN(C)C(=O)C5C4)c4ccc(Cl)cc34)cc2)c1C (single isomer, unassigned; 104)",28 ×10⁻⁷ cm/s
2,"CCCC(=O)c1cnn(-c2ccc(NC(=O)c3cn(CC(=O)N4CCN5CCN(C)C(=O)C5C4)c4ccc(Cl)cc34)cc2)c1C (single isomer, unassigned; 103)",32 ×10⁻⁷ cm/s

# Same assay, conditions: Caco-2, read-out: permeability
row,Papp,SMILES
1,3.3 ×10⁻⁶ cm/s,CCCC(=O)c1cnn(-c2ccc(NC(=O)c3cn(CC(=O)N4CCN(C)CC4)c4ccc(Cl)cc34)c(C#N)c2)c1C
2,2.8 ×10⁻⁶ cm/s,CCCC(=O)c1cnn(-c2ccc(NC(=O)c3cn(CC(=O)N4CCN(C)CC4)c4cc(C)c(Br)cc34)cc2)c1C
3,1.1 ×10⁻⁶ cm/s,CCCC(=O)c1cnn(-c2ccc(NC(=O)c3cn(CC(=O)N4CCN(C)CC4)c4cc(F)c(Cl)cc34)cc2)c1C
4,3.6 ×10⁻⁶ cm/s,CCCC(=O)c1cnn(-c2ccc(NC(=O)c3cn(CC(=O)N4CCN(C)CC4)c4cc(C)c(Cl)cc34)cc2)c1C

# The remaining lines, values behind:
row,SMILES,Papp
1,CCCC(=O)c1cnn(C2CCN(NC(=O)c3cn(CC(=O)N4CCN(C)CC4)c4ccc(Cl)cc34)CC2)c1C,0.1 ×10⁻⁶ cm/s
2,CCCC(=O)c1cnn(-c2ccc(NC(=O)c3cn(CC(=O)N4CCN5CCN(C)C(=O)C5C4)c4ccc(Cl)cc34)cc2)c1C (racemic),3.6 ×10⁻⁶ cm/s

# Test system: Hepatocyte
# Test: Intrinsic metabolic clearance in human hepatocytes measured per 10^6 cells after 24 hrs
# Format: ADME, cell-based
# Settings: not given
# In short: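 Human hepatocytes incubated with compound for 24 h to measure in vitro metabolism. Clearance reported in mL·h⁻¹·(10⁶ hepatocytes)⁻¹.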
row,SMILES,CLH
1,CCCC(=O)c1cnn(-c2ccc(NC(=O)c3cn(CC(=O)N4CCN(C)CC4)c4ccc(Cl)cc34)c(C#N)c2)c1C,0.143 mL/h
2,CCCC(=O)c1cnn(C2CCN(NC(=O)c3cn(CC(=O)N4CCN(C)CC4)c4ccc(Cl)cc34)CC2)c1C,0.05 mL/h

# Test system: Rattus norvegicus
# Test: Ex vivo inhibition of platelet aggregation in Sprague-Dawley rat at 10 mg/kg, po after 6 hrs
# Format: functional
# Settings: 10 mg/kg
# In short: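 Time-course study in Sprague−Dawley rats after a 10 mg/kg oral dose in glucose/Cremophor/glycofurol vehicle. Aortic citrated blood is sampled at intervals over the hours after dosing. PRP is prepared at 300g for 5 min. ADP-induced aggregation is measured as the 6-min absorbance AUC and reported as % inhibition.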
row,SMILES,inhibition (INH)
1,"CCCC(=O)c1cnn(-c2ccc(NC(=O)c3cn(CC(=O)N4CCN5CCN(C)C(=O)C5C4)c4ccc(Cl)cc34)cc2)c1C (single isomer, unassigned; 104)",61%
2,CCCC(=O)c1cnn(-c2ccc(NC(=O)c3cn(CC(=O)N4CCN5CCN(C)C(=O)C5C4)c4ccc(Cl)cc34)cc2)c1C (racemic),39%

# Test system: Rattus norvegicus
# Test: Ex vivo inhibition of platelet aggregation in po dosed Sprague-Dawley rat after 2 hrs
# Format: functional
# Settings: not given
# In short: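 Oral gavage in male Sprague−Dawley rats (250−300 g, 6 per batch), vehicle 5% glucose water with 5% Cremophor and 3% glycofurol. Blood is collected 2 h after dosing from the abdominal aorta into 3.8% citrate under pentobarbital. PRP is prepared at 300g for 5 min. ADP-induced aggregation is quantified as the 6-min absorbance AUC, given as % inhibition.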
SMILES,ED50,inhibition
CCCC(=O)c1cnn(C2CCN(NC(=O)c3cn(CC(=O)N4CCN(C)CC4)c4ccc(Cl)cc34)CC2)c1C,0.95 mg/kg,Dose-dependent effect

# Test system: Rattus norvegicus
# Test: Ex vivo inhibition of platelet aggregation in Sprague-Dawley rat at 10 mg/kg, po after 2 hrs
# Format: functional
# Settings: not given
# In short: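 Male Sprague−Dawley rats (250−300 g), 6 per batch, are dosed by stomach tube at 10 mL/kg of a 1 mg/mL solution in 5% glucose water containing 5% Cremophor and 3% glycofurol. At 2 h, aortic blood is drawn into 3.8% citrate (1:9) under pentobarbital. PRP is prepared at 300g for 5 min. ADP aggregation is read as the 6-min absorbance AUC and expressed as % inhibition.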
row,SMILES,inhibition
1,CCCC(=O)c1cnn(-c2ccc(NC(=O)c3cn(CC(=O)N4CCN(C)CC4)c4cc(F)c(Cl)cc34)cc2)c1C,inactive

# Same assay, conditions: 10 mg/kg
row,SMILES,inhibition (INH)
1,"CCCC(=O)c1cnn(-c2ccc(NC(=O)c3cn(CC(=O)N4CCN5CCN(C)C(=O)C5C4)c4ccc(Cl)cc34)cc2)c1C (single isomer, unassigned; 103)",46%
2,CCCC(=O)c1cnn(-c2ccc(NC(=O)c3cn(CC(=O)N4CCN5CCN(C)C(=O)C5C4)c4ccc(Cl)cc34)cc2)c1C (racemic),80%

# Same assay, conditions: Rattus norvegicus, Sprague-Dawley, po, 2 h
row,SMILES,inhibition in vivo at 10 mg/kg
1,CCCC(=O)c1cnn(-c2ccc(NC(=O)c3cn(CC(=O)N4CCN(C)CC4)c4cc(C)c(Br)cc34)cc2)c1C,21%
2,CCCC(=O)c1cnn(-c2ccc(NC(=O)c3cn(CC(=O)N4CCN(CCO)CC4)c4ccc(Cl)cc34)cc2)c1C,22%
3,CCCC(=O)c1cnn(-c2ccc(NC(=O)c3cn(CC(=O)N4CCN(C)CC4)c4cc(C)c(Cl)cc34)cc2)c1C,31%

# Test system: not listed separately
# Test: Metabolic stability in mouse liver microsomes assessed as compound metabolism after 20 mins incubation in presence of 1 mM NADPH
# Format: ADME
# Settings: read-out: Drug metabolism
# In short: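 Compound incubated with mouse hepatic microsomal fractions for 20 min with 1 mM NADPH. Read-out is % metabolism, meaning 100 minus % unchanged compound.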
row,SMILES,metabolised at 20 min
1,CCCC(=O)c1cnn(-c2ccc(NC(=O)c3cn(CC(=O)N4CCN(C)CC4)c4ccc(Cl)cc34)c(C#N)c2)c1C,8%
2,CCCC(=O)c1cnn(C2CCN(NC(=O)c3cn(CC(=O)N4CCN(C)CC4)c4ccc(Cl)cc34)CC2)c1C,3%

# Target: P2Y purinoceptor 12 (Homo sapiens, UniProt Q9H244)
# Test: Displacement of [33P]2MeS-ADP from P2Y12 receptor (unknown origin) transfected in CHO cells after 30 mins by scintillation counting analysis
# Format: cell-based
# Settings: not given
# In short: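 P2Y12-expressing CHO cells (35 × 10³/sample) in PBS with 1 mM EDTA and 0.2% BSA are exposed to compound for 30 min. [³³P]2-MeS-ADP (0.16 nM) is then added for 15 min at 20 °C, in triplicate. Filtration separates free from bound ligand, followed by scintillation counting. Nonspecific binding uses 1 mM unlabeled ADP. IC50 comes from a four-parameter logistic fit with asymptotes fixed at 0 and 100. n = 2.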
# Chain of P2Y purinoceptor 12 (Q9H244 whole entry): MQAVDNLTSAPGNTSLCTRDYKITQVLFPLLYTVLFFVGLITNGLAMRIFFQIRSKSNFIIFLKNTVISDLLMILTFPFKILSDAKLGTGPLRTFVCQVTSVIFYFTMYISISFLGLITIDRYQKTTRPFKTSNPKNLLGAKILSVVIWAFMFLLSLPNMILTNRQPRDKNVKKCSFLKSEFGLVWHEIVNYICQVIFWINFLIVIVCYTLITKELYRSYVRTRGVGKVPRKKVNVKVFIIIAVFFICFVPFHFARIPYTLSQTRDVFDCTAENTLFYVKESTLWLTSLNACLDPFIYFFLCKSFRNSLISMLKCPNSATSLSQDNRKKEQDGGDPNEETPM
row,IC50,SMILES
1,48 nM,CCCC(=O)c1cnn(-c2ccc(NC(=O)c3cn(CC(=O)N4CCN(C)CC4)c4ccc(Cl)cc34)c(C#N)c2)c1C
2,48 nM,CCCC(=O)c1cnn(-c2ccc(NC(=O)c3cn(CC(=O)N4CCN(C)CC4)c4cc(C)c(Br)cc34)cc2)c1C
3,48 nM,CCCC(=O)c1cnn(-c2ccc(NC(=O)c3cn(CC(=O)N4CCN(C)CC4)c4cc(F)c(Cl)cc34)cc2)c1C
4,34 nM,CCCC(=O)c1cnn(-c2ccc(NC(=O)c3cn(CC(=O)N4CCN(C)CC4)c4cc(C)c(Cl)cc34)cc2)c1C

# Second part, the molecule before the results:
row,SMILES,IC50
1,CCCC(=O)c1cnn(-c2ccc(NC(=O)c3cn(CC(=O)N4CCN(CCO)CC4)c4ccc(Cl)cc34)cc2)c1C,11 nM
2,CCCC(=O)c1cnn(C2CCN(NC(=O)c3cn(CC(=O)N4CCN(C)CC4)c4ccc(Cl)cc34)CC2)c1C,7 nM
3,"CCCC(=O)c1cnn(-c2ccc(NC(=O)c3cn(CC(=O)N4CCN5CCN(C)C(=O)C5C4)c4ccc(Cl)cc34)cc2)c1C (single isomer, unassigned; 104)",12 nM
4,"CCCC(=O)c1cnn(-c2ccc(NC(=O)c3cn(CC(=O)N4CCN5CCN(C)C(=O)C5C4)c4ccc(Cl)cc34)cc2)c1C (single isomer, unassigned; 103)",7 nM
5,CCCC(=O)c1cnn(-c2ccc(NC(=O)c3cn(CC(=O)N4CCN5CCN(C)C(=O)C5C4)c4ccc(Cl)cc34)cc2)c1C (racemic),8 nM

# Test system: Hepatocyte
# Test: Intrinsic metabolic clearance in human hepatocytes measured assessed as CYP3A4 contribution per 10^6 cells after 24 hrs
# Format: ADME, cell-based
# Settings: not given
row,SMILES,Activity
1,CCCC(=O)c1cnn(-c2ccc(NC(=O)c3cn(CC(=O)N4CCN(C)CC4)c4ccc(Cl)cc34)c(C#N)c2)c1C,67%
2,CCCC(=O)c1cnn(C2CCN(NC(=O)c3cn(CC(=O)N4CCN(C)CC4)c4ccc(Cl)cc34)CC2)c1C,35%
